# Only some compounds are listed: those with a hit (about 3.7% of all), similar ones and a draw of the others.
# bCat nuc transl: modulators of beta-catenin nuclear translocation. HeLa beta-catenin nuclear translocation, immunofluorescence imaging. nuclear translocation activity, % at 5 µM. actives 0.3% (n = 190,000). AID 1665;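 active = nuclear translocation activity above 50% at 5 µM, with a well cell count of 50 or more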;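 also: per-cell ratio of nuclear to cytoplasmic median beta-catenin stain intensity; plate controls were DMSO negative control for no effect and GSK-3 inhibitor IX positive control for full effect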
#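 Read-out: Nuclear/cytoplasmic beta-catenin signal ratio, % activation | Assay system: Human HeLa cell line | Times: 24 h compound exposure at 37°C, 5% CO2 | Signal: Fluorescence imaging of beta-catenin antibody stain plus DAPI | Dosing: 5 µM primary, 0.02–20 µM confirmation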
# ROMK primary: human ROMK K+ channel modulation, primary screen; P48048; Tet-inducible ROMK, thallium flux fluorescence; actives lie on both sides; B-score at 10 µM; actives 2% (n = 130,000); AID 1918;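 active = signal ratio slope over the read window, or its plate-corrected B-score, at least 3 SD from the plate mean, either direction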;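 also: B-score of the F/F0 ratio slope over 7 to 12 s after thallium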
# MT stabilize HCS: microtubule stabilizers in HeLa cells. HeLa tubulin immunostaining HCS, 24 h; share of cells brighter than vehicle mean+2SD. actives 0.83% (n = 200,000). % tubulin-high responders, % at 10 µM. AID 2205;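 active = plate Z-score above 3 for both tubulin-high and condensed-nucleus cell shares, with cell loss under 80%, at 10 µM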;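 also: anti alpha tubulin signal scored within the nucleus-defined area of each cell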
# Redox H2O2 prof: compounds producing H2O2 with reducing agent – biochemical, NIH compound library profiling, artefact control for MLSCN library redox annotation, primary screen; actives 0.03% (n = 200,000); activation, % at 10 µM; DTT-dependent redox cycling H2O2, phenol red/HRP absorbance; 100% = 100 µM peroxide control, 0% = buffer;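 active = activation of at least 50% relative to the plate's high and low controls in the primary single-dose screen; inactive = activation below 50%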;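 also: compound incubated with DTT at 0.8 mM final as the reducing agent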
# Cl transport mod: modulators of human KCC2 chloride dependent transport | actives 2.2% (n = 190,000) | Q9H2X9 | KCC2 cells, thallium flux FluoZin-2 fluorescence | B-score of Tl+ flux slope (higher = more flux/activation; lower = inhibition) at 10 µM | AID 1456;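 active = thallium flux slope and its plate-corrected score both differing from the plate sample mean at a set confidence after two filtering rounds, in either direction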;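 also: slope of fluorescence scaled to starting intensity during 10 to 20 s after thallium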
# Target sequence (Q9H2X9 whole entry, looked up): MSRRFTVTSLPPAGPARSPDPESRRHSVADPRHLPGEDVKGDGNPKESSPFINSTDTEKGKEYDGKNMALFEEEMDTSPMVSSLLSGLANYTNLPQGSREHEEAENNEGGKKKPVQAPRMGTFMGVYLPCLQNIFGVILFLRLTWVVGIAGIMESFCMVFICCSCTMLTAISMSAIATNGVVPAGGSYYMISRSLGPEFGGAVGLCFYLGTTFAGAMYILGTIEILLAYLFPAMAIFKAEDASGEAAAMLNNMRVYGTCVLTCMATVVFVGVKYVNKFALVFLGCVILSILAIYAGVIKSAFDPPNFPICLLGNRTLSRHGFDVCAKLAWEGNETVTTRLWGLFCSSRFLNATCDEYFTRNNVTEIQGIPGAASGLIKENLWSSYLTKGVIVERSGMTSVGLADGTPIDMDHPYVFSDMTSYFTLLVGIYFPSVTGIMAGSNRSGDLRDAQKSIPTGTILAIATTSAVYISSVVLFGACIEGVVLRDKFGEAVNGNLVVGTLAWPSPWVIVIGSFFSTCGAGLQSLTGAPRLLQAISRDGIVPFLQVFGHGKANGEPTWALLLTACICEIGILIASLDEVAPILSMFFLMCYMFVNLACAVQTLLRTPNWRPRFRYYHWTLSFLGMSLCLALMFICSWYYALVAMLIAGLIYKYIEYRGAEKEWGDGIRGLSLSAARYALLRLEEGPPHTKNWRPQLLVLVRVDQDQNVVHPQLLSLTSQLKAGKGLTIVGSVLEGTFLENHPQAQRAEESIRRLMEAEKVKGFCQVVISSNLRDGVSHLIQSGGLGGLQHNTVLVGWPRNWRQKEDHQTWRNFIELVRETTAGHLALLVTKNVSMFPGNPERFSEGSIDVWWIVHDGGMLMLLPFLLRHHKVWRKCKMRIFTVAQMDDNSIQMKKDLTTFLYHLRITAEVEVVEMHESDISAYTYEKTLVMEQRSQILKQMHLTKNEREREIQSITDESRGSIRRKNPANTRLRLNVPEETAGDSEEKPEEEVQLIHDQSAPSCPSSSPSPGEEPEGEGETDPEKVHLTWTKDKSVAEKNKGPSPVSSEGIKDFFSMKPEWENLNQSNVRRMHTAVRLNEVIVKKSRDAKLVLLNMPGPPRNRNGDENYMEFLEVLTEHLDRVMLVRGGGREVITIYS
# * marks the source's active call; other numbers are inactive results; x = no result given.
SMILES,bCat nuc transl,ROMK primary,MT stabilize HCS,Redox H2O2 prof,Cl transport mod
COc1cc2c(cc1OC)C(c1cccs1)N(C(=O)c1ccncc1)CC2 (configuration not stated),32,0.52,23*,1,-0.53
Cc1cccc(N2CCN(C(=O)c3ccc4c(c3)OCCO4)CC2C)c1 (configuration not stated),10,-0.18,13*,0,-0.15
Cc1ccc(OCC(=O)N/N=C\c2c(C)n(C)c3ccccc23)c([N+](=O)[O-])c1,3,1.6,47*,-4,0.65
CCOC(=O)c1c(C)c(C(=O)Nc2ccc3c(c2)OCCO3)c(C)n1CC,0,2.2,31*,0,x
O=C1CN(C(=O)CSc2nc3ccccc3c(=O)n2Cc2ccc(F)cc2)c2ccccc2N1,x,x,5,0,19*
COC(=O)C(C)SC1=N/C(=C/c2ccc(-n3cncn3)cc2)C(=O)N1 (configuration not stated),-2,x,x,x,x
CN(C)c1ccc(C(=O)c2ccc(N(C)C)c(N)c2)cc1N,5,x,23*,3,-0.65
C/C(=N\NC(=O)c1c(Cl)c(C)nn1C)c1cccc(NC(=O)COc2ccccc2)c1,0,4.1*,3,-7,0.076
S=C(Nc1cccc(Br)c1)c1ccccc1,x,-1.6,4,0,3.7*
O=C(COc1ccccc1/C=C1\SC(=O)NC1=O)Nc1ccccc1,-1,-3.2*,4,-1,-4.5*
O=c1[nH]c(Nc2ccc3c(c2)OCCO3)nnc1Cc1ccccc1,1,-0.17,3,0,-0.085
Cc1occc1C(=O)NC(C)CCc1ccccc1 (configuration not stated),-6,0.8,1,0,-0.52
CC1C/C(=C/c2ccco2)C(=O)/C(=C/c2ccco2)C1 (configuration not stated),-1,-1.2,4,0,-0.98
C/C(=N\NC(=O)c1csc(C)c1C)c1ccc(Cl)s1,-4,-0.046,3,1,22*
O/N=C(/CCc1ccccc1)c1ccc2c(c1)OCCO2,0,-0.27,5,-1,0.9
Cc1nc2ccc(C(=O)N3c4ccccc4CC3C)cc2s1 (configuration not stated),6,0.11,19*,0,-2.6
COc1ccc(N(CCC#N)C(=O)/C(C#N)=C/c2cccs2)cc1,-1,-1.3,4,0,0.022
Cc1sc2nc(SCC(=O)C(C)(C)C)n(Cc3ccco3)c(=O)c2c1C,4,x,35*,2,0.54
CCC1(c2ccc(Cl)cc2)NC(=S)N(c2ccccc2)N1 (configuration not stated),0,x,8,0,23*
CC(=O)Nc1ccc(S(=O)(=O)NCCSCc2ccc(Cl)cc2Cl)cc1,1,x,2,3,-1.9
Cc1ccc(C)c(OCC(=O)Nc2ccc3c(c2)OCO3)c1C,x,1,23*,0,-1.6
CSC1=NC(C(Cl)(Cl)Cl)N=C(c2ccccc2)N1 (configuration not stated),75*,0.69,15*,4,0.27
C=CCSC1=NC(=O)/C(=C/c2cccs2)S1,-4,-5.7*,2,0,-0.54
CC(C)NCCCCOc1ccccc1-c1ccccc1,-1,-1.5,2,0,0.021
O=[N+]([O-])c1ccc(/C=C2\CCC(C3=CCCC3)=C2N2CCOCC2)cc1,-1,x,2,2,0.24
SMILES,bCat nuc transl,ROMK primary,MT stabilize HCS,Redox H2O2 prof,Cl transport mod
COc1ccc(C([O-])=Nc2ccc[n+](-c3nc4ccccc4nc3NS(=O)(=O)c3ccccc3)c2)cc1,1,x,x,x,-1.1
Cc1cc(C)n(-c2ccc(C(=O)Nc3cc(S(=O)(=O)N(C)C)ccc3Cl)cc2)n1,-2,x,2,1,1.8
COc1ccc(CC(=O)OCC(=O)Nc2ccc(Br)cc2)cc1,0,0.003,7,0,1.6
COc1ccc(CNC(=O)CCC(=O)Nc2nnc(CC(C)C)s2)cc1,1,x,x,x,0.24
CCOC(=O)c1nc(C)nc(Sc2n[nH]c(-c3ccccc3)n2)c1C,-1,x,x,x,-0.73
Cc1ccccc1N1CCN(C2=NC(=O)/C(=C\c3cccs3)S2)CC1,0,0.46,9.4*,0,-0.09
O=C(O)CSc1ncn[nH]1,-1,x,3,0,-0.29
COc1cc(/C=C2\SC(=S)N(c3cccnc3)C2=O)ccc1O,6,x,x,x,0.13
COc1ccc(N(C(=O)c2ccco2)S(=O)(=O)c2cccs2)cc1,-3,0.047,3,0,-2.8*
O=C(NC(=S)Nc1cccc(Cl)c1N1CCCCC1)c1ccco1,4,x,39*,1,6.7*
FC(F)(F)c1cccc(NC(=S)NNC(=S)Nc2cccc(C(F)(F)F)c2)c1,4,x,x,x,-1.4
S=c1[nH]nc(-c2ccc(Br)o2)n1Cc1ccccc1,3,0.49,2,0,3.4*
COc1cc(CC(=O)OCn2nnc3ccccc3c2=O)cc(OC)c1OC,-2,0.31,4,-2,0.49
CC(/C=N/n1c(-c2ccc(Cl)cc2)n[nH]c1=S)=C\c1ccco1,0,x,4,1,13*
CCCCCC1(C)NC(=S)N(c2ccccc2)N1 (configuration not stated),x,-0.16,2,0,-0.27
CS(=O)(=O)N1CCC(C(=O)N2CCc3ccccc3C2)CC1,0,x,3,0,-0.19
S=c1[nH]nc(-c2ccncc2)n1Cc1ccco1,0,0.24,3,0,-0.61
O=C(CN1CCN(CC(=O)Nc2ccccn2)CC1)Nc1ccccn1,-5,x,2,1,-4.3*
CC(C)OC(=O)Nc1ccc(Oc2c(F)c(F)c(F)c(F)c2F)cc1,-2,x,5,-2,0.83
COc1cc(C(=O)N2CCN(c3ccc(C)cc3C)CC2)cc(OC)c1OC,27,x,27*,-2,0.16
COc1ccc(N(CC(=O)Nc2ccc(OC)cc2OC)S(=O)(=O)c2ccccc2)cc1,0,-1.8,8.3*,0,-1.8
CC1(C)Cc2nc3sc4c(=O)n(CC(=O)NCc5ccco5)cnc4c3cc2CO1,1,x,32*,0,0.19
N#Cc1c(NC(=O)/C=C/c2ccco2)sc2c1CCCC2,106*,x,5,0,0.16
CC(C)C1C(C#N)=C(N)Oc2n[nH]c(-c3ccc4ccccc4c3)c21 (configuration not stated),-7,0.32,32*,0,x
Cc1cnc(C(=O)Nc2ccc(C(C)C)cc2)cn1,19,0.33,18*,0,-0.7
